# Screen size: about 310,000 compounds; about 1,100 (0.35%) were called active.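 Rule for the calls: active = fluorescence ratio B-score, a plate-corrected score, at least three library SD, with initial intensity B-score within 5 SD; inactive = the rest.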 The sample as a whole holds a higher share of actives than the screen did.
# Target: Potassium voltage-gated channel subfamily KQT member 1 (Homo sapiens) (UniProt P51787)
# Assay: potentiators or activators of KCNQ1 channel, primary screen, cell-based, thallium flux, high-throughput (AID 2648)
# Settings: CHO-K1 KCNQ1, thallium flux FluxOR fluorescence, at 10 µM; stronger effect = higher value
# In short: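 Schedule – 37 °C overnight plating, 90-min dark dye load, 20-min compound pretreatment · System – stable KCNQ1 CHO-K1 line · Probe or stimulus – thallium- and potassium-containing depolarizing buffer · Measured by – kinetic FluxOR fluorescence, 10 s baseline plus 110 s post-stimulus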
# Sequence of Potassium voltage-gated channel subfamily KQT member 1 (Homo sapiens) (P51787 whole entry, looked up): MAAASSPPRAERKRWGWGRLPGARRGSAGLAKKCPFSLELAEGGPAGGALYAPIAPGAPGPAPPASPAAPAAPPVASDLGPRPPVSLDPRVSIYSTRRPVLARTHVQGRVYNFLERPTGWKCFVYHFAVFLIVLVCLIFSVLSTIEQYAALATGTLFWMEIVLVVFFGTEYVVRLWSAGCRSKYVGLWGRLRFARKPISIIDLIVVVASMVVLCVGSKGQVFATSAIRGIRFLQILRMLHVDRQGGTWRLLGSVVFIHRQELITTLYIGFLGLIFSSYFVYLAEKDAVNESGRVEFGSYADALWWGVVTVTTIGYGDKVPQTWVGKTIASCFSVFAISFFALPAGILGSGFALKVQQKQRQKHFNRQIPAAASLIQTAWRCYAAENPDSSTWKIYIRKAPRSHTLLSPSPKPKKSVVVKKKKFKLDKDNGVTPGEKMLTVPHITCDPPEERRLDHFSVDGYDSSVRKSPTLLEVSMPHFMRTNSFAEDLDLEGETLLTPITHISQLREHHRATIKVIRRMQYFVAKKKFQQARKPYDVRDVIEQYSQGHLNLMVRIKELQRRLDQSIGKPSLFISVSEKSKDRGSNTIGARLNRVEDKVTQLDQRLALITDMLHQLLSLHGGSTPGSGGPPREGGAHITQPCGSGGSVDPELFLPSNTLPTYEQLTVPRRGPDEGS
row,SMILES,B-score
1,CCN(CC)C(=O)c1ccc(NC(=O)c2sccc2-c2ccccc2)cc1,inactive
2,CC(Cc1ccccc1)NC=O (stereo not given),inactive
3,Cc1ccc2c(c1)C1CN(C)CCC1N2C(=O)Cn1nnc(-c2ccccc2F)n1 (stereo not given),inactive
4,C/C=C/CC1(CC)C(=O)NC(=S)NC1=O,inactive
5,COc1cc(-n2c(=S)[nH]c3ccc(C)cc3c2=O)c(Cl)cc1Cl,8 (active)
